Laboratory results: ChEMBL document CHEMBL1275595, “Antimicrobial activity of a halocidin-derived peptide resistant to attacks by proteases” (2010)
≈ marks a conversion by molar mass, not a printed value. Calls of active or inactive are those of the source. The rule behind the calls is not given here. Bridge positions count the residues as written; N and C are the ends. Peptide text beside a SMILES is read from it. I, II: the chains in the order shown.

Experiments:
Listeria monocytogenes = assay: Antimicrobial activity against Listeria monocytogenes KCTC 19111 after 18 hrs by broth dilution method; type: functional; settings: KCTC 19111, 18 h
How it was run: (§1)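 Broth microdilution following CLSI recommendations. Bacteria were grown overnight to stationary phase in Mueller-Hinton broth, then diluted in fresh MHB to 2 × 10^5 CFU/ml. Peptide or antibiotic stocks of 640 μg/ml in 0.01% acetic acid were serially 2-fold diluted to 10 μg/ml, and each was added to the bacterial suspension at 11 μl per 100 μl. Plates were incubated 18 h at 37°C. MIC was taken as the lowest concentration giving no visible turbidity, in triplicate.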

Citrobacter freundii = assay: Antimicrobial activity against Citrobacter freundii KCTC 2359 after 18 hrs by broth dilution method; type: functional; settings: KCTC 2359, 18 h; how it was run: as §1
Klebsiella oxytoca = assay: Antimicrobial activity against Klebsiella oxytoca KCTC 1686 after 18 hrs by broth dilution method; type: functional; settings: KCTC 1686, 18 h; how it was run: as §1
Pseudomonas aeruginosa = assay: Antimicrobial activity against multidrug-resistant Pseudomonas aeruginosa CCARM 2161 after 18 hrs by broth dilution method; type: functional; settings: CCARM 2161, 18 h
How it was run: (§2)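 Broth dilution per CLSI. Bacteria were grown overnight to stationary phase in Mueller-Hinton broth and diluted in fresh MHB to 2 × 10^5 CFU/ml. Stocks at 640 μg/ml in 0.01% acetic acid were 2-fold serially diluted to 10 μg/ml, and 11 μl was added to 100 μl of bacteria. After 18 h at 37°C, MIC was the lowest concentration with no visible turbidity. Run in triplicate.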

Staphylococcus aureus [1] = assay: Antimicrobial activity against methicillin-resistant Staphylococcus aureus CCARM 3696 by radial diffusion assay incubated with chymotrypsin; type: functional, organism-based
Escherichia coli = assay: Antimicrobial activity against Escherichia coli KCTC 1039 after 18 hrs by broth dilution method; type: functional; settings: KCTC 1039, 18 h; how it was run: as §1
Micrococcus luteus = assay: Antimicrobial activity against Micrococcus luteus KCTC 9341 after 18 hrs by broth dilution method; type: functional; settings: KCTC 9341, 18 h; how it was run: as §1
Staphylococcus aureus [2] = assay: Antimicrobial activity against methicillin-resistant Staphylococcus aureus CCARM 3696 by radial diffusion assay incubated with Staphylococcus aureus Culture supernatant for 1 hr; type: functional, organism-based
Staphylococcus aureus [3] = assay: Antimicrobial activity against methicillin-resistant Staphylococcus aureus CCARM 3696 after 18 hrs by broth dilution method; type: functional; settings: CCARM 3696, 18 h; how it was run: as §2
Staphylococcus aureus [4] = assay: Antimicrobial activity against methicillin-resistant Staphylococcus aureus CCARM 3696 by radial diffusion assay incubated with human wound fluid for 1 hr; type: functional, organism-based
Staphylococcus aureus [5] = assay: Antimicrobial activity against methicillin-resistant Staphylococcus aureus CCARM 3696 by radial diffusion assay incubated with chymotrypsin for 1 hr; type: functional, organism-based
Bacillus subtilis = assay: Antimicrobial activity against Bacillus subtilis KCTC 2213 after 18 hrs by broth dilution method; type: functional; settings: KCTC 2213, 18 h; how it was run: as §1
Enterococcus faecium = assay: Antimicrobial activity against vancomycin-resistant Enterococcus faecium CCARM 5028 after 18 hrs by broth dilution method; type: functional; settings: CCARM 5028, 18 h; how it was run: as §2
Staphylococcus aureus [6] = assay: Antimicrobial activity against methicillin-resistant Staphylococcus aureus CCARM 3696 by radial diffusion assay incubated with human wound fluid for 4 hrs; type: functional, organism-based
Salmonella enterica = assay: Antimicrobial activity against Salmonella enterica KCTC 2930 after 18 hrs by broth dilution method; type: functional; settings: KCTC 2930, 18 h; how it was run: as §1
Staphylococcus aureus [7] = assay: Antimicrobial activity against methicillin-resistant Staphylococcus aureus CCARM 3696 by radial diffusion assay incubated with matrix metalloprotease 7 for 1 hr; type: functional, organism-based
Staphylococcus aureus [8] = assay: Antimicrobial activity against methicillin-resistant Staphylococcus aureus CCARM 3696 by radial diffusion assay incubated with Pseudomonas aeruginosa Culture supernatant for 1 hr; type: functional, organism-based
Staphylococcus aureus [9] = assay: Antimicrobial activity against methicillin-resistant Staphylococcus aureus CCARM 3696 by colony count assay incubated with trypsin for 1 hr; type: functional, organism-based
How it was run: (§3)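 Peptide (20 μg) was incubated at 37°C with 50 nM trypsin in 100 μl of 10 mM sodium phosphate, then heated 10 min at 80°C and cooled. MRSA (100 μl, 2 × 10^7 CFU/ml) was added for 5 min. Aliquots were plated on TSA (1.5% agarose, 3% TSB in NaP) and counted after overnight growth at 37°C. Read-out was CFU/ml; repeated three times on different days.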

Staphylococcus aureus [10] = assay: Antimicrobial activity against methicillin-resistant Staphylococcus aureus CCARM 3696 by radial diffusion assay incubated with matrix metalloprotease 7 for 5 mins; type: functional, organism-based
Staphylococcus aureus [11] = assay: Antimicrobial activity against methicillin-resistant Staphylococcus aureus CCARM 3696 by colony count assay incubated with trypsin for 20 mins; type: functional, organism-based; how it was run: as §3
Staphylococcus aureus [12] = assay: Antimicrobial activity against methicillin-resistant Staphylococcus aureus CCARM 3696 by colony count assay incubated with trypsin for 10 mins; type: functional, organism-based; how it was run: as §3

Row | SMILES | MIC (Listeria monocytogenes) [µg/mL] | MIC (Citrobacter freundii) [µg/mL] | MIC (Klebsiella oxytoca) [µg/mL] | MIC (Pseudomonas aeruginosa) [µg/mL] | MIC (Escherichia coli) [µg/mL] | MIC (Micrococcus luteus) [µg/mL] | Activity (Staphylococcus aureus [2]) | MIC (Staphylococcus aureus [3]) [µg/mL] | MIC (Bacillus subtilis) [µg/mL] | MIC (Enterococcus faecium) [µg/mL] | MIC (Salmonella enterica) [µg/mL] | Activity (Staphylococcus aureus [8]) | further results
1 | CC(C)C[C@H](NC(=O)CNC(=O)[C@H](Cc1cnc[nH]1)NC(=O)[C@H](Cc1cnc[nH]1)NC(=O)[C@H](CC(C)C)NC(=O)[C@H](CC(C)C)NC(=O)[C@H](C)NC(=O)[C@H](CC(N)=O)NC(=O)[C@H](CC(C)C)NC(=O)[C@H](Cc1c[nH]c2ccccc12)NC(=O)[C@@H](N)CCCCN)C(=O)N[C@@H](CC(N)=O)C(=O)N[C@@H](CSSC[C@H](NC(=O)[C@H](CC(N)=O)NC(=O)[C@H](CC(C)C)NC(=O)CNC(=O)[C@H](Cc1cnc[nH]1)NC(=O)[C@H](Cc1cnc[nH]1)NC(=O)[C@H](CC(C)C)NC(=O)[C@H](CC(C)C)NC(=O)[C@H](C)NC(=O)[C@H](CC(N)=O)NC(=O)[C@H](CC(C)C)NC(=O)[C@H](Cc1c[nH]c2ccccc12)NC(=O)[C@@H](N)CCCCN)C(=O)N[C@@H](C)C(=O)N[C@@H](CCCCN)C(=O)NCC(=O)N[C@H](C(=O)N[C@@H](CC(C)C)C(=O)N[C@@H](C)C(N)=O)C(C)C)C(=O)N[C@@H](C)C(=O)N[C@@H](CCCCN)C(=O)NCC(=O)N[C@H](C(=O)N[C@@H](CC(C)C)C(=O)N[C@@H](C)C(N)=O)C(C)C (I: H-KWLNALLHHGLNCAKGVLA-NH2 / II: H-KWLNALLHHGLNCAKGVLA-NH2; disulfide I:13-II:13) | 4 (≈ 0.973 µM) | 4 (≈ 0.973 µM) | 4 (≈ 0.973 µM) | 4 (≈ 0.973 µM) | 4 (≈ 0.973 µM) | 4 (≈ 0.973 µM) | Active | 4 (≈ 0.973 µM) | 2 (≈ 0.486 µM) | 2 (≈ 0.486 µM) | 4 (≈ 0.973 µM) | Active | Activity (Staphylococcus aureus [1]): Active; Activity (Staphylococcus aureus [4]): Active; Activity (Staphylococcus aureus [5]): Active; Activity (Staphylococcus aureus [6]): Active; Activity (Staphylococcus aureus [7]): Active
2 | CC[C@H](C)[C@H](NC(=O)CN)C(=O)NCC(=O)N[C@@H](CCCCN)C(=O)N[C@@H](Cc1ccccc1)C(=O)N[C@@H](CC(C)C)C(=O)N[C@@H](CCCCN)C(=O)N[C@@H](CCCCN)C(=O)N[C@@H](C)C(=O)N[C@@H](CCCCN)C(=O)N[C@@H](CCCCN)C(=O)N[C@@H](Cc1ccccc1)C(=O)NCC(=O)N[C@@H](CCCCN)C(=O)N[C@@H](C)C(=O)N[C@@H](Cc1ccccc1)C(=O)N[C@H](C(=O)N[C@@H](CCCCN)C(=O)N[C@H](C(=O)N[C@@H](CC(C)C)C(=O)N[C@@H](CCCCN)C(=O)N[C@@H](CCCCN)C(N)=O)[C@@H](C)CC)C(C)C [PEXIGANAN] (H-GIGKFLKKAKKFGKAFVKILKK-NH2) | 16 (≈ 6.46 µM) | 8 (≈ 3.23 µM) | 8 (≈ 3.23 µM) | 8 (≈ 3.23 µM) | 4 (≈ 1.61 µM) | 8 (≈ 3.23 µM) | inactive | 16 (≈ 6.46 µM) | 4 (≈ 1.61 µM) | 8 (≈ 3.23 µM) | 8 (≈ 3.23 µM) | inactive | Activity (Staphylococcus aureus [9]): Active; Activity (Staphylococcus aureus [10]): inactive; Activity (Staphylococcus aureus [11]): inactive; Activity (Staphylococcus aureus [12]): inactive
